From PubChem BioAssay AID504413 (Broad Institute, 2011) come the findings set out here.

The structures appear in SMILES notation. Records with an inconclusive call do not appear. The source made the active and inactive calls.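 The calls were made as follows: active = in every test run, the fitted curve rises past 10% of the positive control effect within the tested doses; inconclusive = runs disagree, or a flat fit at moderate level, or poor fit; inactive = all runs inactive, including signal going the wrong way.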

Assay [1] is described as follows: caspase-3/7 activation in A1-dependent MEFs, dose response, A1 inhibitor project, cell-based, A1-2A-BIM MEF, luminescence, dry powder (AID 504413). Particulars: MEF A1-2A-BIM cells, caspase-3/7 Glo luminescence; hits give high values. The method, boiled down:
(§1)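 Test system: mouse embryonic fibroblasts co-expressing A1-2A-BIM, primed for A1 dependence; medium: RPMI-1640, 10% FBS; timing: 37 °C compound 3 h, room-temperature reagent 1 h; signal: Caspase-3/7 luminescence from DEVD-luciferin substrate reagent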

Assay [2] concerns MEF A1-2A-BIM cells, caspase-3/7 Glo luminescence. The assay is described as above. In a few lines:
as §1

Consider `COc1ccc(CCNc2nc(N3CCOCC3)nc(N3CCOCC3)n2)cc1OC`, for which the max activity in assay [1] was -1.95% (inactive). Turning to `CCn1c(=O)c(Sc2ccc(C)cc2)c(Sc2ccc(C)cc2)c2ccccc21`, the max activity in assay [1] was 3.42% (inactive). Still for that read-out and setting: the value for `C/C(=N\Nc1nc(N2CCCCC2)nc(N2CCCCC2)n1)c1ccc(F)cc1` was 0.285% (inactive); that for `COc1c([N+](=O)[O-])c(=O)n(C)c2ccccc12` was -4.02% (inactive).

Regarding `Cc1ccc(S(=O)(=O)c2c([N+](=O)[O-])c(=O)n(C)c3ccccc23)cc1`, the AC10 in assay [2] is 7.02 µM.

Turning to `COc1nc2ccccc2c(Sc2ccc(C)cc2)c1[N+](=O)[O-]`, in assay [1], the max activity was -2.09% (inactive). Same read-out and setting: the value for `O=c1[nH]c2ccccc2c(O)c1[N+](=O)[O-]` was 0.403% (inactive); that for `COc1ccc(N2CCN(c3nc(NCCc4ccc(OC)c(OC)c4)nc(N4CCOCC4)n3)CC2)cc1` was -3.19% (inactive); that for `Cn1c(=O)c(Sc2ccccn2)c(Sc2ccccn2)c2ccccc21` was -0.138% (inactive). With `Cn1c(=O)c([N+](=O)[O-])c(Cl)c2ccccc21`, the AC10 in assay [2] is 2.6 µM. As for `COc1ccc(CCNc2nc(N3CCCC3)nc(N3CCCC3)n2)cc1OC`, the max activity in assay [1] is 4.48% (inactive). On the same count and under the same terms, the value for `O=C(COc1ccc(Cl)cc1Cl)NNc1nc(N2CCOCC2)nc(N2CCOCC2)n1` was -3.81% (inactive); that for `Cc1ccc(Sc2c(Sc3ccc(C)cc3)c3ccccc3n(Cc3ccccc3)c2=O)cc1` was 6.71% (inactive); that for `COc1nc2ccccc2c(Cl)c1[N+](=O)[O-]` was -3.3% (inactive). As for `COCCn1c(=O)c([N+](=O)[O-])c(Cl)c2ccccc21`, in assay [2], the AC10 is 1.9 µM. As to `Cc1ccc(Sc2c(Sc3ccc(C)cc3)c3ccccc3n(C)c2=O)cc1`, the max activity in assay [1] is 0.915% (inactive). With `Cc1ccc(Sc2c([N+](=O)[O-])c(=O)n(C)c3ccccc23)cc1`, the AC10 in assay [2] was 7.28 µM. Same read-out and setting: the value for `Cn1c(=O)c([N+](=O)[O-])c(Sc2ccccn2)c2ccccc21` was 3.78 µM. For `COCCn1c(=O)c(Sc2ccc(C)cc2)c(Sc2ccc(C)cc2)c2ccccc21`, the max activity in assay [1] is 4.03% (inactive).
